Reference: ChEMBL document CHEMBL1144229, “RCAI-17, 22, 24-26, 29, 31, 34-36, 38-40, and 88, the analogs of KRN7000 with a sulfonamide linkage: their synthesis and bioactivity for mouse natural killer T cells to produce Th2-biased cytokines” (Bioorg Med Chem, 2008)
Active and inactive are the calls of the source. The calls are words filed in the database; no cut-off is given here.

Legend:
Format in all cases: functional, cell-based
[1] = tested on: T-cell; test: Induction of IL13 production in C57BL/6 mouse natural killer T cells after 48 hrs by cytometric bead array
Summary of the method: (§1)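 Spleen cells (approx. 4 × 10⁵) from female C57BL/6 mice aged 6–8 weeks were cultured 48 h at 37 °C in humidified 5% CO₂. Medium was RPMI 1640 with 10% heat-inactivated FCS, 2 mM L-glutamine, penicillin/streptomycin and 10 mM Hepes, plus glycolipid at 2, 20 or 200 ng/mL. Supernatant IFN-γ, IL-4 and IL-13 were read by cytometric bead array with PE detection, interpolated from standard curves. Values are means of three wells.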

[2] = tested on: T-cell; test: Induction of IL4 production in C57BL/6 mouse natural killer T cells after 48 hrs by cytometric bead array; summary of the method: as §1
[3] = tested on: T-cell; test: Induction of IFN-gamma production in C57BL/6 mouse natural killer T cells upto 200 ng/ml after 48 hrs by cytometric bead array relative to KRN7000; summary of the method: as §1
[4] = tested on: T-cell; test: Induction of IFN-gamma production in C57BL/6 mouse natural killer T cells after 48 hrs by cytometric bead array
Summary of the method: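 Spleen cells (about 4 × 10⁵) from female C57BL/6 mice aged 6–8 weeks, in RPMI 1640 with 10% heat-inactivated FCS, glutamine, antibiotics and Hepes, at 37 °C in 5% CO₂. Cells were stimulated with glycolipid at 2, 20 or 200 ng/mL for 48 h. Supernatant IFN-γ was measured by cytometric bead array on FACS against a kit standard curve. Mean of three wells.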

[5] = tested on: T-cell; test: Induction of IL4 production in C57BL/6 mouse natural killer T cells at 2 ng/ml after 48 hrs by cytometric bead array; summary of the method: as §1
[6] = tested on: T-cell; test: Induction of IL13 production in C57BL/6 mouse natural killer T cells at 2 ng/ml after 48 hrs by cytometric bead array; summary of the method: as §1

Structure (SMILES)	Activity [1]	Activity [2]	Activity [3]	Activity [4]	Activity [5]	Activity [6]
CCCCCCCCCCCCCCCCCCCCCCCC(=O)N[C@@H](CO[C@H]1O[C@H](CO)[C@H](O)[C@H](O)[C@H]1O)[C@H](O)[C@H](O)CCCCC	Active	Active				
CCCCCCCCCCCCCCCCCCCCCCCCCC(=O)N[C@@H](CO[C@H]1O[C@H](CO)[C@H](O)[C@H](O)[C@H]1O)[C@H](O)[C@H](O)CCCCCCCCCCCCCC	Active	Active				
CCCCCCCCCCCCCC[C@@H](O)[C@@H](O)[C@H](CO[C@H]1O[C@H](CO)[C@H](O)[C@H](O)[C@H]1O)NS(=O)(=O)c1ccccc1C	Active	Active	inactive			
CCCCCCCCCCCCCC[C@@H](O)[C@@H](O)[C@H](CO[C@H]1O[C@H](CO)[C@H](O)[C@H](O)[C@H]1O)NS(=O)(=O)c1cccc(C)c1	Active	Active	inactive			
CCCCCCCCCCCCCC[C@@H](O)[C@@H](O)[C@H](CO[C@H]1O[C@H](CO)[C@H](O)[C@H](O)[C@H]1O)NS(=O)(=O)c1ccc(-c2ccccc2)cc1	Active	Active	inactive			
CCCCCCCCCCCCCCCCCC(=O)N[C@@H](CO[C@H]1O[C@H](CO)[C@H](O)[C@H](O)[C@H]1O)[C@H](O)[C@H](O)CCCCCCCCCCCCCC				Active		
CCCCCCCCCCCCCC[C@@H](O)[C@@H](O)[C@H](CO[C@H]1O[C@H](CO)[C@H](O)[C@H](O)[C@H]1O)NS(=O)(=O)c1ccc(OC)cc1	Active	Active	inactive			
CCCCCCCCCCCCCCCCS(=O)(=O)N[C@@H](CO[C@H]1O[C@H](CO)[C@H](O)[C@H](O)[C@H]1O)[C@H](O)[C@H](O)CCCCCCCCCCCCCC			inactive			
CCCCCCCCCCCCCC[C@@H](O)[C@@H](O)[C@H](CO[C@H]1O[C@H](CO)[C@H](O)[C@H](O)[C@H]1O)NS(=O)(=O)c1cccc2ccccc12	Active	Active	inactive			
CCCCCCCCCCCCCC[C@@H](O)[C@@H](O)[C@H](CC[C@H]1O[C@H](CO)[C@H](O)[C@H](O)[C@H]1O)NS(=O)(=O)c1ccc(C)cc1	inactive	inactive		inactive		
CCCCCCCCCCCCCC[C@@H](O)[C@@H](O)[C@H](CO[C@H]1O[C@H](CO)[C@H](O)[C@H](O)[C@H]1O)NC(=O)c1ccc(C)cc1				inactive		
CCCCCCCCCCCCCC[C@@H](O)[C@@H](O)[C@H](CO[C@H]1O[C@H](CO)[C@H](O)[C@H](O)[C@H]1O)NS(=O)(=O)c1ccc(C)cc1	Active	Active	inactive			
CCCCCCCCCCCCCC[C@@H](O)[C@@H](O)[C@H](CO[C@H]1O[C@H](CO)[C@H](O)[C@H](O)[C@H]1O)NS(=O)(=O)c1ccc(NC(C)=O)cc1	Active	Active	inactive		Active	Active
